Test results reported in ChEMBL document CHEMBL1132993, “Novel benzofuran and benzothiophene biphenyls as inhibitors of protein tyrosine phosphatase 1B with antihyperglycemic properties” (J Med Chem, 2000).
pIC50: −log10 of the molar value.

Legend:
[1] = target: T1, Tyrosine-protein phosphatase non-receptor type 1 (Homo sapiens, UniProt P18031); test: in vitro inhibitory activity against recombinant human Protein Tyrosine Phosphatase 1b
T1 sequence (P18031 whole entry): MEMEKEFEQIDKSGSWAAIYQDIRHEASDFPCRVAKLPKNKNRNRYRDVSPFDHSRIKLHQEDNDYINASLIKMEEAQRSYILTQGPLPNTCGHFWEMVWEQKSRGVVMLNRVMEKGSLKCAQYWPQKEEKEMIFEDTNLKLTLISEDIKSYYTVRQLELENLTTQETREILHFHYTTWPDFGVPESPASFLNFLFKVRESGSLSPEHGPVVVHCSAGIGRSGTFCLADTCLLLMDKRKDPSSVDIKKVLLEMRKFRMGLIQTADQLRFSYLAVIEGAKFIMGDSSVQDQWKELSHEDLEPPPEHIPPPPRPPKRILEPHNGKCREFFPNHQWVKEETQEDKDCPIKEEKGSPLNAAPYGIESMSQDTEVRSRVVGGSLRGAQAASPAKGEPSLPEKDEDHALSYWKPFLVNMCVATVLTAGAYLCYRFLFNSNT
In short: (§1)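 Recombinant human PTP1B, diluted in pH 7.4 Tris-HCl/EDTA/β-mercaptoethanol buffer, preincubated 10 min at 37 °C with compound in HEPES pH 7.4. Substrate was the insulin receptor 1142-1153 dodecapeptide phosphorylated at Y1146/1150/1151, 50 µM final. Reaction ran 30 min at 37 °C. Released phosphate was read by malachite green-ammonium molybdate at 650 nm, in quadruplicate. IC50 came from four-parameter logistic regression.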

[2] = target: T2, Tyrosine-protein phosphatase non-receptor type 1 (Homo sapiens) (UniProt P18031); conditions: 0.25 uM
T2 sequence (whole entry): T1 sequence (P18031 whole entry)

[3] = target: T2, Tyrosine-protein phosphatase non-receptor type 1 (Homo sapiens); conditions: 0.1 uM
Mus musculus [4] = test: percentage decrease in plasma glucose in the ob/ob mouse model at 25 mg/kg/day administered per orally; assay type: functional; conditions: route oral
In short: (§2)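 Genetically obese C57 B1/6J ob/ob diabetic mice, four to six per group, dosed orally once daily for 4 days. Plasma glucose is expressed as percent change relative to the vehicle-treated group, with p < 0.05 versus vehicle. Changes that are not significant are generally less than -15%. Ciglitazone served as the reference standard.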

[5] = target: Dual specificity protein phosphatase 3 (Homo sapiens, UniProt P51452); test: in vitro inhibitory activity against Dual specificity protein phosphatase 3
Chain of Dual specificity protein phosphatase 3 (P51452 whole entry): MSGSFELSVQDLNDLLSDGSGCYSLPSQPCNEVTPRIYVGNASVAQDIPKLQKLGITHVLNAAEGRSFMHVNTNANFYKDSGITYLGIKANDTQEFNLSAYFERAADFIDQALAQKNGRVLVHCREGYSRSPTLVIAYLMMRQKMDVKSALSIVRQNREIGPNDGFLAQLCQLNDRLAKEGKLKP

[6] = in vitro inhibitory activity against PTP-a
Mus musculus [7] = test: percentage decrease in plasma glucose in the ob/ob mouse model at 100 mg/kg/day administered per orally; assay type: functional; conditions: route oral; in short: as §2
[8] = target: Receptor-type tyrosine-protein phosphatase F (Homo sapiens, UniProt P10586); test: in vitro inhibitory activity against LAR
Chain of Receptor-type tyrosine-protein phosphatase F (P10586 whole entry): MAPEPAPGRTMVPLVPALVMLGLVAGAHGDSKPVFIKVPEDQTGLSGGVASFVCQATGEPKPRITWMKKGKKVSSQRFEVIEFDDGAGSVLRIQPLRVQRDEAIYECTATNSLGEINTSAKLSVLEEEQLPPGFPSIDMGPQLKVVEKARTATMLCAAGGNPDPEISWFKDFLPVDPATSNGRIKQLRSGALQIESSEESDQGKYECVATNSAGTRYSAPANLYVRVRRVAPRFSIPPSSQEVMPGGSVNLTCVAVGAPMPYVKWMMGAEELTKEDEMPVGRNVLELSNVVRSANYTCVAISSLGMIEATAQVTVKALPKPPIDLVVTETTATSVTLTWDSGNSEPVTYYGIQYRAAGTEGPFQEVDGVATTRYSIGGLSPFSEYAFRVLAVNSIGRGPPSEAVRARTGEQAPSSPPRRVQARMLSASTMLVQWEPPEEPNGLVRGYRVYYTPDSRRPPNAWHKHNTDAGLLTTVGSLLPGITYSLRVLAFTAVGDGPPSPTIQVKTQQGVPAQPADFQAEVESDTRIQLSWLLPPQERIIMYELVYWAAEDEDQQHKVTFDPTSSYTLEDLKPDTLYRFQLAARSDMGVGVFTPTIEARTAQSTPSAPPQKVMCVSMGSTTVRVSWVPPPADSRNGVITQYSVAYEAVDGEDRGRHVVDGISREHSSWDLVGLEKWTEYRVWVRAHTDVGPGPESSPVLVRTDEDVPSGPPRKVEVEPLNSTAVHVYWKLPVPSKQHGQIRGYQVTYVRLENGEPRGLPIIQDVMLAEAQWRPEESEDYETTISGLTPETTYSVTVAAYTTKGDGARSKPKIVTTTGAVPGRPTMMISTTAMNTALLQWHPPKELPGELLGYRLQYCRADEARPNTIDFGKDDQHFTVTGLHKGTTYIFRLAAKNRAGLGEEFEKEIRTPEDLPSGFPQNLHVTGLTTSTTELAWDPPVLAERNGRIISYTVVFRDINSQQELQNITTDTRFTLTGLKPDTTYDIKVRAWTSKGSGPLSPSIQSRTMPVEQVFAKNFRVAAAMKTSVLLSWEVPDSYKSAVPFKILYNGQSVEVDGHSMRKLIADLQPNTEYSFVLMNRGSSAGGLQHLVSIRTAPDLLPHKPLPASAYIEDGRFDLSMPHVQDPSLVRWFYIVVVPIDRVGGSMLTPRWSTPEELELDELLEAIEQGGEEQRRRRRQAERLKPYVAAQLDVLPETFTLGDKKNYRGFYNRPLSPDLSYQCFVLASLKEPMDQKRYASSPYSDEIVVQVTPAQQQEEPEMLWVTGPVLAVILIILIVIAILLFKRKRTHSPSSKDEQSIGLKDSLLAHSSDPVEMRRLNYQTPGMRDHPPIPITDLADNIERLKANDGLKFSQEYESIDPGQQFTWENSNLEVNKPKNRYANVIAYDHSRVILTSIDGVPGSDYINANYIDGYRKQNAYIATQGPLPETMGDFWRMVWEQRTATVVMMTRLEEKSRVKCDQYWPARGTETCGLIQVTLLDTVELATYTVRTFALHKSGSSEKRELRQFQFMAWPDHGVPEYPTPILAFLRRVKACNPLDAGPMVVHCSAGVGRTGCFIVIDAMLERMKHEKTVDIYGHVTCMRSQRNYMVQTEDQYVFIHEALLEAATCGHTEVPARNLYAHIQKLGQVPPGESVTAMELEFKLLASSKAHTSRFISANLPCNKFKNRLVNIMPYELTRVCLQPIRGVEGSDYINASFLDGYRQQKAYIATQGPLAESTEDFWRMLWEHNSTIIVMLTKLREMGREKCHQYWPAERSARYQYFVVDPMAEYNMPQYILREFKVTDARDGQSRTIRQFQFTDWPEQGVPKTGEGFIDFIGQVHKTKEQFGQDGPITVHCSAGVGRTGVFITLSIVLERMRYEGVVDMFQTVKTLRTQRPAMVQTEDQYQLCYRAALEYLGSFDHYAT

[9] = in vitro inhibitory activity against He-PTP
Mus musculus [10] = test: Percentage decrease in plasma glucose in the ob/ob mouse model at 100 mg/kg/day administered per orally; assay type: functional; conditions: route oral; in short: as §2
[11] = target: T1, Tyrosine-protein phosphatase non-receptor type 1; test: In vitro inhibitory activity against human recombinant protein tyrosine phosphatase 1b (PTP1B)
In short: as §1, with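 “7.4.” for “7.4. Substrate was the insulin receptor 1142-1153 dodecapeptide phosphorylated at Y1146/1150/1151, 50 µM final.”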

## O=C(O)/C=C\C(=O)Nc1cc(-c2ccc(-c3c(Cc4ccccc4)oc4ccccc34)cc2)ccc1O
[1]
  pIC50: 6.34

## O=C(O)CCC(=O)Nc1cc(-c2ccc(-c3c(Cc4ccccc4)oc4ccccc34)cc2)ccc1O
[1]
  pIC50: 6.04

## O=C(O)[C@H](Cc1ccccc1)Oc1ccc(-c2ccc(-c3c(Cc4ccc(F)cc4)oc4ccccc34)cc2)cc1
[2]
  Average inhibition: -38

## CCCc1cc(-c2ccc(-c3c(Cc4ccccc4)oc4ccccc34)cc2)ccc1O[C@@H](Cc1ccccc1)C(=O)O
[3]
  Average inhibition: -59

## O=C(O)[C@H](Cc1ccccc1)Oc1ccc(-c2ccc(-c3c(Cc4ccccc4)oc4ccccc34)cc2)cc1
Mus musculus [4]
  Decrease: 27%
[5]
  pIC50: 4.80
[6]
  pIC50: 4.47
Mus musculus [7]
  Decrease: 40%
[8]
  pIC50: 5.49
[9]
  pIC50: 5.15

## Cc1oc(-c2ccc(C(F)(F)F)cc2)nc1-c1ccc(-c2ccc(OCC(=O)O)cc2)cc1
Mus musculus [10]
  Decrease: 40%
[11]
  pIC50: 6.10
